These results are taken from PubChem BioAssay AID743257 (The Scripps Research Institute Molecular Screening Center, 2014).

The whole screen tested about 2,900 compounds, of which about 1,900 (66%) were called active. The set was probably picked from earlier hits. These entries were drawn from the full list. A number with no mark means an inactive call.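 Rule for the calls: active = mean inhibition across replicates above the hit cutoff set in the primary screen (cut at about 8.5% in these data); inactive = the rest.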

In the assay the target is Disintegrin and metalloproteinase domain-containing protein 17 (Homo sapiens) (UniProt P78536). Nature of the assay: inhibition of human ADAM17 protease activity – biochemical, QFRET peptide cleavage, confirmation (AID 743257).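 Note: 0% = DMSO wells and 100% = marimastat wells.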 As to conditions: recombinant ADAM17, EDANS/DABCYL QFRET peptide cleavage; at 6.95 µM; active compounds read high. Summed up: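 Assay system – human ADAM17 enzyme, FRET peptide cleavage · Read-out – percent inhibition · Schedule – 30 min preincubation, 3 h reaction · Buffer or medium – 50 mM HEPES buffer, pH 7.5, with 0.01% Brij · Controls – DMSO wells and 1 µM marimastat wells as references · Measured by – fluorescence at ex 359 nm, em 460 nm · Dosing – 6.95 µM compound, single dose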
Chain of Disintegrin and metalloproteinase domain-containing protein 17 (Homo sapiens) (P78536 215-824 limits assumed): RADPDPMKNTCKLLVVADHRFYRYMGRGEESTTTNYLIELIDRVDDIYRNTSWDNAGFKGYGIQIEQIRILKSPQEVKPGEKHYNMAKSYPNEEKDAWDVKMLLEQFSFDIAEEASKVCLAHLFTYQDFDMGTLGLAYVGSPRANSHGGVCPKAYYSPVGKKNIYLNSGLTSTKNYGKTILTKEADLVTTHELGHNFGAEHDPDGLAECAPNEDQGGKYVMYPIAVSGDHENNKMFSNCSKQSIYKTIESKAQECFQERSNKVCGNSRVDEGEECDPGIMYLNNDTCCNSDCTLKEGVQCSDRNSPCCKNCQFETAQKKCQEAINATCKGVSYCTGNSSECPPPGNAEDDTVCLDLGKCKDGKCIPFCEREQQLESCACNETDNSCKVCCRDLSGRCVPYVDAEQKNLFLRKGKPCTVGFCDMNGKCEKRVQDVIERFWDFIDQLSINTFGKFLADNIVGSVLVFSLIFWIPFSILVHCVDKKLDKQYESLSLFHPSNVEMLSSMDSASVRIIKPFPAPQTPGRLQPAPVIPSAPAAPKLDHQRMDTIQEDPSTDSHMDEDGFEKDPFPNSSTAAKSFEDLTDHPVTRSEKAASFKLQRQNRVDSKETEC
On to `CCOC(=O)CC(SP1(=S)OCC2(CCCCO2)C(C2CCCCO2)O1)C(=O)OCC` (configuration not stated), for which the inhibition was 24.1% (active).
With `COC(=O)C1=C(c2ccc(-c3ccccc3)c(F)c2)C[C@@H]2CC[C@H]1N2C(=O)NCc1ccc(F)cc1`, the inhibition was 7.03%.

For orientation: inhibition means how much of the control response was suppressed.
